Test results: ChEMBL document CHEMBL2385076, “Discovery of 2-((1H-benzo[d]imidazol-1-yl)methyl)-4H-pyrido[1,2-a]pyrimidin-4-ones as novel PKM2 activators” (Bioorg Med Chem Lett, 2013)
pEC50: −log10 of the molar value. Converted amounts (≈) assume the structure as drawn. Each block holds one compound with its values, some of them ahead of it. The source made the active and inactive calls. The rule behind the calls is not given here.

Key:
[1] = Passive permeability from apical to basolateral side of dog RRCK cells; type: ADME, cell-based, Canis lupus familiaris, MDCKII-LE; conditions: MDCK, read-out: permeability
[2] = Intrinsic clearance in human liver microsomes; type: ADME, Microsome; conditions: read-out: CLH
Pyruvate kinase PKM [3] = molecular target: T1, Pyruvate kinase PKM (Homo sapiens, UniProt P14618); assay: Activation of human PKM2 assessed as production of ATP at infinite concentration after 10 mins by lactate dehydrogenase-coupled enzyme assay relative to FBP
Summary of the method: (§1)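 Coupled to lactate dehydrogenase, NADH loss read as the drop in absorbance at 340 nm. Reaction: 2nM human PKM2 (cleaved N-term his, 1-531), 2 mM PEP, 0.35 mM NADH, 4 units/mL LDH in 50 mM Tris pH 7.5 with KCl and 5 mM MgCl2. Compound preincubated 10 minutes at 32 °C, then 0.5mM ADP starts the reaction. Duplicates; 10-point curves; asymptote max = % activation at infinite concentration.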
Target sequence in this assay (P14618 2-531 limits assumed): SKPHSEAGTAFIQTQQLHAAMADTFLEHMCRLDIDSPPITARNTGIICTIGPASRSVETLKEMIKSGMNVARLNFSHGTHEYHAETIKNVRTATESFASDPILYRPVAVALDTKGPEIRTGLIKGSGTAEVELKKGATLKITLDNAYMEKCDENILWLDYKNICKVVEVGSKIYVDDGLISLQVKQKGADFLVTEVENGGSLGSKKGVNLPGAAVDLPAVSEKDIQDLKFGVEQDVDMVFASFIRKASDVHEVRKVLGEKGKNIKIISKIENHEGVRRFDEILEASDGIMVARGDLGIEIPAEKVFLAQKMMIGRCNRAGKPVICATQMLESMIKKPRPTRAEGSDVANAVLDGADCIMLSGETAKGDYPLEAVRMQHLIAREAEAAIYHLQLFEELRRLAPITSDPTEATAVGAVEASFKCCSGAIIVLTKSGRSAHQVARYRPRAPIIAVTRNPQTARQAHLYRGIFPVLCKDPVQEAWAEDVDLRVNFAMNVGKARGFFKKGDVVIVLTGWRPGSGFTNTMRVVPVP

[4] = Kinetic solubility of the compound at pH 7.4; type: physicochemical; conditions: buffer, read-out: Kinetic_solubility
SNU-449 = assay: Antiproliferative activity against human SNU449 cells at 10 uM after 5 days; type: functional, cell-based
Summary of the method: (§2)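 Cells plated in Optimem-GlutaMax medium and cultured overnight before exposure to 10 µM compound. Viability measured with CytoTox-Glo after 5 days of treatment.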

HuH-1 (human) = assay: Antiproliferative activity against human HuH1 cells at 10 uM after 5 days
HT-29 = assay: Antiproliferative activity against human HT-29 cells at 10 uM after 5 days; type: functional; conditions: HT-29, 120 h; summary of the method: as §2
Pyruvate kinase PKM [5] = molecular target: T1, Pyruvate kinase PKM; assay: Activation of PKM2 in human Huh7 cells assessed as production of pyruvate and ATP by fluorescence assay; type: cell-based, Huh-7
Summary of the method: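 Huh7 hepatocellular carcinoma cells were treated with compound and lysed, and the lysate was given PEP and ADP. The pyruvate formed was oxidized by pyruvate oxidase, and the fluorescence, proportional to pyruvate, was read as cellular pyruvate kinase activity.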
Target sequence in this assay (P14618 whole entry): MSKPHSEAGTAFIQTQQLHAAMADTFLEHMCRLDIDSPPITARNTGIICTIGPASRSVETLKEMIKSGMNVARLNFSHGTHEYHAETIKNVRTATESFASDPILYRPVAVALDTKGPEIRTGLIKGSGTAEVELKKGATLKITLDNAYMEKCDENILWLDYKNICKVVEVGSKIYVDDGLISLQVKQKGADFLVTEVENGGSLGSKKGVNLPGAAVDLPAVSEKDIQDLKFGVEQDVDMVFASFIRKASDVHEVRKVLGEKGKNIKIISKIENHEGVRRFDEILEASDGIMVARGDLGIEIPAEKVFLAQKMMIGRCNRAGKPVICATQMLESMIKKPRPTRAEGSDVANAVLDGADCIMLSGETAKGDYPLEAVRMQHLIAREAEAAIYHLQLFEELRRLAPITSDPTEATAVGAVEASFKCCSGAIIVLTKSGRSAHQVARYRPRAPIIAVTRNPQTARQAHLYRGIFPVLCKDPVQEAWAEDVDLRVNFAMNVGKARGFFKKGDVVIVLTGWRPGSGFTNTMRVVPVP

Pyruvate kinase PKM [6] = molecular target: T1, Pyruvate kinase PKM; assay: Activation of PKM2 in human Snu182 cells assessed as oxygen consumption rate at 10 uM after 18 hrs; type: cell-based
Summary of the method: (§3)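 Snu182 cells seeded at 12k/well in RPMI with 10% FBS and 2 mM glutamine, cultured overnight, then given 10 µM compound for 18 h at 37°C, 5% CO2. Medium switched to XF DMEM with 5 mM glucose plus 10 µM compound; OCR and ECAR measured on a Seahorse XF96 analyzer.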
Target sequence in this assay (P14618 2-531 limits assumed): as the sequence (P14618 2-531 limits assumed) above

SNU-182 = assay: Antiproliferative activity against human SNU182 cells at 10 uM after 5 days; type: functional, cell-based; summary of the method: as §2
JHH2 = assay: Antiproliferative activity against human JHH2 cells at 10 uM after 5 days; type: functional, cell-based; summary of the method: as §2
Pyruvate kinase PKM [7] = molecular target: T1, Pyruvate kinase PKM; assay: Activation of PKM2 in human Snu182 cells assessed as extracellular acidification rate at 10 uM after 18 hrs; type: cell-based; summary of the method: as §3
Target sequence in this assay (P14618 2-531 limits assumed): as above

Pyruvate kinase PKM [8] = molecular target: T1, Pyruvate kinase PKM; assay: Activation of PKM2 in human Huh7 cells assessed as formation of enzyme tetramers; type: cell-based; conditions: Huh-7
Target sequence in this assay (P14618 2-531 limits assumed): as above

Pyruvate kinase PKM [9] = molecular target: T1, Pyruvate kinase PKM; assay: Activation of human PKM2 assessed as production of ATP at 10 uM after 10 mins by lactate dehydrogenase-coupled enzyme assay; summary of the method: as §1
Target sequence in this assay (P14618 2-531 limits assumed): as above

Pyruvate kinase PKM [10] = molecular target: T1, Pyruvate kinase PKM; assay: Activation of human PKM2 assessed as production of ATP at 10 uM after 10 mins by high-throughput screening assay relative to control
Summary of the method: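 High-throughput screen in which PKM2 activity was read as ATP production by luminescence, reported as % activation at 10 µM.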
Target sequence in this assay (P14618 2-531 limits assumed): as above

Structure (SMILES): Cc1cn2c(=O)cc(Cn3cnc4ccccc43)nc2s1
Papp A→B [1]: 14.3 ×10⁻⁶ cm/s | microsomal CLint [2]: 8 µL/min/mg | max activation (Pyruvate kinase PKM [3]): 189%

Structure (SMILES): Cc1sc2nc(Cn3cnc4ccccc43)cc(=O)n2c1C
Papp A→B [1]: 22.9 ×10⁻⁶ cm/s | microsomal CLint [2]: 12.5 µL/min/mg | solubility kinetic [4]: 141 µM (≈ 43.8 µg/mL) | max activation (Pyruvate kinase PKM [3]): 160%

Structure (SMILES): Cc1csc2nc(Cn3cnc4ccccc43)cc(=O)n12
Papp A→B [1]: 23.4 ×10⁻⁶ cm/s | microsomal CLint [2]: 8 µL/min/mg | solubility kinetic [4]: 117 µM (≈ 34.7 µg/mL) | max activation (Pyruvate kinase PKM [3]): 136%

Structure (SMILES): COc1cccc(NS(=O)(=O)c2cc3c(cc2Cl)NC(=O)CO3)c1
Papp A→B [1]: 8.8 ×10⁻⁶ cm/s | Activity (SNU-449): inactive | Activity (HuH-1 (human)): inactive | inhibition at 10 µM (HT-29): 26.8% | pEC50 (Pyruvate kinase PKM [5]): 7.66 | Activity (Pyruvate kinase PKM [6]): 85.7% | Activity (SNU-182): inactive | microsomal CLint [2]: 22.4 µL/min/mg | solubility kinetic [4]: 8.6 µM (≈ 3.17 µg/mL) | Activity (JHH2): inactive | Activity (Pyruvate kinase PKM [7]): 91.4% | max activation (Pyruvate kinase PKM [3]): 108% | Activity (Pyruvate kinase PKM [8]): Active

Structure (SMILES): Cc1ccc2nc(Cn3c(C)nc4ccccc43)cc(=O)n2c1
max activation (Pyruvate kinase PKM [9]): 73%

Structure (SMILES): CCc1nn2c(=O)cc(Cn3cnc4ccccc43)nc2s1
Papp A→B [1]: 17.6 ×10⁻⁶ cm/s | microsomal CLint [2]: 8 µL/min/mg | max activation (Pyruvate kinase PKM [3]): 140%

Structure (SMILES): CCc1ccc(C)n2c(=O)cc(Cn3cnc4ccccc43)nc12
Papp A→B [1]: 16.2 ×10⁻⁶ cm/s | microsomal CLint [2]: 184 µL/min/mg | max activation (Pyruvate kinase PKM [3]): 135%

Structure (SMILES): O=c1cc(Cn2cnc3ccccc32)nc2sccn12
Papp A→B [1]: 17.3 ×10⁻⁶ cm/s | microsomal CLint [2]: 8 µL/min/mg | solubility kinetic [4]: 569 µM (≈ 161 µg/mL) | max activation (Pyruvate kinase PKM [3]): 162%

Structure (SMILES): Cc1ccc2nc(Cn3c(Cc4ccccc4)nc4ccccc43)cc(=O)n2c1
Activity (Pyruvate kinase PKM [10]): 155% | max activation (Pyruvate kinase PKM [3]): 148%

Structure (SMILES): O=c1cc(Cn2cnc3ccccc32)nc2scc(-c3ccccc3)n12
Papp A→B [1]: 11.5 ×10⁻⁶ cm/s | microsomal CLint [2]: 8 µL/min/mg | max activation (Pyruvate kinase PKM [3]): 167%

Structure (SMILES): COc1ccc2nc(Cn3cnc4ccccc43)cc(=O)n2c1
Papp A→B [1]: 25.8 ×10⁻⁶ cm/s | microsomal CLint [2]: < 8 µL/min/mg | solubility kinetic [4]: 580 µM (≈ 178 µg/mL) | max activation (Pyruvate kinase PKM [3]): 123%

Next, values leading:

max activation (Pyruvate kinase PKM [3]): 161%
Structure (SMILES): O=c1cc(Cn2cnc3ccccc32)nc2ccccn12

Papp A→B [1]: 21.3 ×10⁻⁶ cm/s | microsomal CLint [2]: 13.3 µL/min/mg | solubility kinetic [4]: 586 µM (≈ 170 µg/mL) | max activation (Pyruvate kinase PKM [3]): 161%
Structure (SMILES): Cc1ccn2c(=O)cc(Cn3cnc4ccccc43)nc2c1

Papp A→B [1]: 22.2 ×10⁻⁶ cm/s | microsomal CLint [2]: < 8 µL/min/mg | solubility kinetic [4]: 558 µM (≈ 173 µg/mL) | max activation (Pyruvate kinase PKM [3]): 156%
Structure (SMILES): O=c1cc(Cn2cnc3ccccc32)nc2ccc(Cl)cn12

Papp A→B [1]: 24.2 ×10⁻⁶ cm/s | microsomal CLint [2]: 17.8 µL/min/mg | solubility kinetic [4]: 529 µM (≈ 154 µg/mL) | max activation (Pyruvate kinase PKM [3]): 172%
Structure (SMILES): Cc1cccn2c(=O)cc(Cn3cnc4ccccc43)nc12

max activation (Pyruvate kinase PKM [3]): 149%
Structure (SMILES): Cc1ccc2nc(Cn3cnc4ccccc43)cc(=O)n2c1
